Screening results deposited in PubChem by several laboratories.
PREPL inhibitor: inhibitors of human prolyl oligopeptidase-like enzyme PREPL; Q4J6C6; recombinant PREPL, fluorescence polarization activity-based probe; inhibition, % at 5.96 µM; 320,000 tested, 0.68% active; in the data active means inhibition above about 43%;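 further: 0% = enzyme with DMSO and 100% = wells lacking enzyme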
PP5 inh: blocks human protein phosphatase 5 activity; P53041; purified PP5c, OMFP substrate fluorescence; inhibition, % at 6.7 µM; 320,000 tested, 0.18% active; AID 1987;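 active means inhibition above the campaign's mean inhibition across all tested compounds plus 3 SD, cut at about 9.5% in these data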;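 further: 0% = DMSO only and 100% = 100 µM cantharidin control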
UCH37 DUB inh: human UCH37 deubiquitinating enzyme inhibition; Q9Y5K5; purified proteasome/UCH37, Ub-AMC cleavage fluorescence; inhibition, % (concentration not given with the values); 330,000 tested, 0.33% active;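 active means mean inhibition over replicate wells above about 20%, limit read from the data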;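 further: 0% = compound-free wells with enzyme and 100% = wells lacking proteasome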
Target sequence (Q9Y5K5 whole entry, looked up): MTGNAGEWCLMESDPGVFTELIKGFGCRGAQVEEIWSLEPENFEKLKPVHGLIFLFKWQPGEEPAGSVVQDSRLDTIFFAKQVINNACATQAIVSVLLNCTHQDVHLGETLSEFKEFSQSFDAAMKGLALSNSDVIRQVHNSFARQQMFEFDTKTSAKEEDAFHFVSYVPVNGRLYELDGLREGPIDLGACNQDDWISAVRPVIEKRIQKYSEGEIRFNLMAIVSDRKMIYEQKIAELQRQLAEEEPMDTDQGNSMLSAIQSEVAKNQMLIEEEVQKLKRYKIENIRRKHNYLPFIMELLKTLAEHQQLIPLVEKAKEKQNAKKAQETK
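Material: human UCH37 enzyme supplied as purified proteasome complex. Measure: % inhibition of Ub-AMC cleavage fluorescence. Medium: pH 7.4 Tris-HCl (50 mM) with ovalbumin, ATP-MgCl2, DTT. Times: 30 min preincubation with enzyme, 25 min cleavage at room temperature. Detection: AMC fluorescence intensity at 355/460 nm.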
PP1 inh: counter-screen for PP5 inhibitors: inhibitors of human PP1-alpha | P62136 | inhibition, % at 6.7 µM | 320,000 tested, 0.9% active | purified PP1alpha, OMFP fluorescence | AID 2235;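 active means inhibition above the mean inhibition of all tested compounds plus 3 SD, computed separately for each screening campaign, cut at about 15% in these data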
Fh CTSL1 inh: cathepsin L1 inhibition, PFM18AAP counter-screen | 300,000 tested, 0.49% active | inhibition, % at 5.96 µM | recombinant F. hepatica cathepsin L1, Z-Leu-Arg-MCA fluorescence | AID 1906;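 active means inhibition above the mean of all tested compounds plus 3 SD, set per screening campaign, cut at about 17% in these data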;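 further: 0% = plate median of test compound wells and 100% = 1 µM Z-Phe-Ala-diazomethylketone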
UBC13 polyUb: inhibitors of human UBC13 polyubiquitin chain formation; P61088; TR-FRET; inhibition, % at 20 µM; 330,000 tested, 0.47% active; AID 485273; in the data active means inhibition above about 45%, passing the limit was not always enough
Target sequence (P61088 whole entry, looked up): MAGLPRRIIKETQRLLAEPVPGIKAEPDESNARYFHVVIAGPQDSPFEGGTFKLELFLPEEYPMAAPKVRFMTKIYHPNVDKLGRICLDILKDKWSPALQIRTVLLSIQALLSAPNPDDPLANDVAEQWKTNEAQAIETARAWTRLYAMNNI
* hit, by the source's call; i = inactive; . = no result shown; ! = not active in a repeat. This is a sample that favours compounds with a hit; in the whole collection about 2.3% have one here.

SMILES	PREPL inhibitor	PP5 inh	UCH37 DUB inh	PP1 inh	Fh CTSL1 inh	UBC13 polyUb
CCCC[C@H](CC(=O)c1ccccc1)[C@@H](OC(C)=O)C(=O)Oc1c(C(C)C)cccc1C(C)C	-1	-1	25*	-3	.	-7
COc1ccc(NC(=O)Cn2c(=O)sc3ccccc32)c(OC)c1	8	0	2	-4	21*	1
Cc1ccc(-n2c(C)cc(C3=NNC(=NC4CC4)SC3)c2C)cc1C	18	4	2	16*	6	5
CCOC(=O)C1=C(CSc2nc3ccccc3s2)NC(=O)NC1c1ccc(OC)cc1 (stereo not given)	-6	4	2	11	2	-8
CC(=O)N(N=Cc1ccc([N+](=O)[O-])o1)c1nc2ccccc2c(=O)n1-c1ccccc1	.	.	2	.	.	.
Cc1cc[n+](-c2[nH]c(=O)sc2C=N/N=C(\[O-])c2ccccc2)cc1	.	.	17	.	.	.
CC(=O)Nc1ccc(C(=O)OCc2ccccc2Br)cc1	-7	6	2	2	3	9
COc1ccc(/C=C/C(=O)NCC(=O)NN=Cc2cc(Br)ccc2OC)cc1	.	.	4	.	.	.
CC[n+]1c(/C=C/N(C)c2ccccc2)oc2ccccc21	14	1	21*	0	4	1
CC(=NNC(=O)c1nnn(-c2nonc2N)c1CN(C)c1ccccc1)c1cccs1	.	.	1	.	.	.
CCOC(=O)c1c(-c2ccco2)csc1NC(=O)COC(=O)c1cnc(C)cn1	-3	1	-4	2	31*	-1
COc1ccc(C=NN=C2SCC(=O)N2Cc2ccccc2)cc1	.	.	0	.	.	.
O=C(CCl)Nc1cccc(S(=O)(=O)N2CCCCCC2)c1	10	2	6	2	78*	1
Cc1nc2ccc(C(=O)OCc3ccccc3Br)cc2nc1C	-5	1	2	-1	19*	5
CCOCCn1c(COc2ccc(C)cc2)nc2ccccc21	2	0	6	-1	0	3
Cc1ccccc1-c1cc(C(=O)NCc2cccc(C(F)(F)F)c2)nn1CC1CC(c2cccc([N+](=O)[O-])c2)=NO1 (stereo not given)	-2	2	35*	12	-2	-6
COC(=O)c1ccc(C(C(=O)NC2CCCCC2)N(Cc2ccc(F)cc2)C(=O)Cc2cccs2)cc1 (stereo not given)	12	-1	3	-3	0	-20
O=C(NN=Cc1ccc(F)cc1)c1cccc(NC(=O)c2ccc(F)cc2)c1	.	.	-9	.	.	.
Cn1c(SCC(=O)CC(=O)Nc2ccccc2)nnc1-c1ccc(O)cc1	21	1	0	0	27*	-1
Cc1ccc2[nH]c3nc(N/N=C/c4cccc(O)c4)nnc3c2c1	-1	3	.	16*	-3	-27
CCOc1ccc(NC(=O)Nc2nnc(CC(=O)NCc3ccccc3)s2)cc1	4	-1	3	9	0	-2
Cc1ccc(O)c(C(=O)c2cc(C(=O)NCCc3ccccc3)c(=O)n(CCc3ccccc3)c2)c1	0	4	2	17*	-1	-10
O=C1c2ccccc2C(=O)c2c1oc(C(F)(F)F)c2C(=O)c1ccccc1	2	3	24*	-4	26*	-41
CC1CCCC(C)N1CCCNC(=O)c1ccc2c(c1)NC(=O)c1ccccc1S2 (stereo not given)	9	-1	-1	-2	6	41
Cc1cccc(CNc2ccc(C(CC(N)=O)NC(=O)Cc3cccc4ccccc34)cc2[N+](=O)[O-])c1 (stereo not given)	-9	2	.	17*	3	-20
SMILES	PREPL inhibitor	PP5 inh	UCH37 DUB inh	PP1 inh	Fh CTSL1 inh	UBC13 polyUb
COc1ccccc1N1CCN(C(=O)CSc2nc3ccccc3[nH]2)CC1	6	4	0	17*	-1	12
O=C(CO)NN=Cc1c2ccccc2cc2ccccc12	.	.	-1	.	.	.
COc1ccc(/C=C2/SC(=O)N(CCC(=O)Nc3ccc(C)cc3)C2=O)cc1OC	0	3	-5	-4	-5	16
Cc1ccc(S(=O)(=O)/N=C2/NC(=O)/C(=C/c3cc([N+](=O)[O-])ccc3O)S2)cc1	16	1	.	9	3	-47
CC(=O)CSc1nc2c(c(=O)[nH]c(=O)n2C)n1Cc1cccc(Br)c1	-13	1	3	-2	35*	14
COc1cc(C(=O)C(=O)c2ccc(O)c(OC)c2)ccc1O	-7	2	21*	-3	3	-15
COc1ccccc1N1CCN(C(=O)CSc2ncccc2-c2nc3ccccc3[nH]2)CC1	-3	5	-13	0	-2	10
CC(=NNC(=O)c1ccccc1O)c1cccs1	.	.	12	.	.	.
O=C(NN=Cc1ccc(Cl)cc1)C1CC12CCC2 (stereo not given)	.	.	3	.	.	.
CC1CCN(S(=O)(=O)c2ccc(C(=O)Nc3nnc(-c4ccccn4)o3)cc2)CC1	3	4	6	17*	1	-44
CCCn1c(=N)n(CC(=O)c2ccc([N+](=O)[O-])cc2)c2ccccc21	17	4	4	3	18*	-2
Cc1cc(SCC(=O)NN=Cc2ccc(O)c(O)c2)c(C)cc1Br	.	.	3	.	.	.
CCCCc1cn([C@@H](CCCCN)C(=O)N2CCNCC2)nn1	-5	3	5	1	0	-11
CCC(c1nnnn1C(C)(C)C)N(Cc1cccs1)Cc1cc2cc(C)c(C)cc2n2nnnc12 (stereo not given)	16	0	1	0	19*	-7
COc1cc(C(=O)c2nccc3cc(OC)c(OC)cc23)c([N+](=O)[O-])cc1OC	2	6	13	1	42*	-38
N#CC1=C(S)N=C(N)C(c2nc(-c3ccccc3)cs2)C12CCCCC2 (stereo not given)	10	4	.	0	-1	-22
O=C(NN=CC1=C(N2CCOCC2)/C(=C\c2ccccc2)CC1)Nc1ccccc1	.	.	8	.	.	.
O=C(CCl)Nc1cc(-c2ccccc2)nn1-c1ccccc1	-5	4	8	2	68*	-1
CC(=NNC(=O)c1c(Cl)cnn1C)c1cccnc1	.	.	2	.	.	.
O=C(O)CCNc1cc(N2CCN(C(=O)c3ccco3)CC2)c2noc3c2c1C(=O)c1ccccc1-3	38	7	.	12	22*	-140
Cc1cc(C)n(CC(O)Cn2c3ccc(Cl)cc3c3cc(Cl)ccc32)c(=O)n1 (stereo not given)	-4	2	4	2	3	8
COc1cc2nc(N(CCCN(C)C)C(=O)c3ccc(S(=O)(=O)N4CCc5ccccc54)cc3)sc2cc1OC	19	-2	6	6	0	40
